According to ChEMBL document CHEMBL1287642, “Synthesis, antiviral activity and cytotoxicity evaluation of Schiff bases of some 2-phenyl quinazoline-4(3)H-ones” (Eur J Med Chem, 2010):
≈ marks a conversion by molar mass, not a printed value. Calls of active or inactive are those of the source. The calls are words filed in the database; no cut-off is given here.

Assays:
[1] = (§1) Cytotoxicity against MDCK cells by MTS assay; format: cell-based, Canis lupus familiaris; settings: dog, MDCK cells
Summary of the method: (§2)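 In Madin Darby canine kidney cells, the 50% cytotoxic concentration was derived from cell viability measured by the colorimetric formazan-based MTS assay.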

[2] = Cytotoxicity against MDCK cells assessed as minimum concentration required to cause microscopically detectable alteration after 2 days; format: cell-based, Canis lupus familiaris; settings: dog, read-out: Activity
Influenza B virus [3] = assay: Antiviral activity against influenza B virus infected in MDCK cells assessed as protection against virus-induced cytopathogenicity after 2 days; format: functional, organism-based
Summary of the method: (§3)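 Infected MDCK cells were treated. […] N.A. means not active at the highest concentration tested or at a subtoxic concentration.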

Influenza B virus [4] = assay: Antiviral activity against influenza B virus infected in MDCK cells assessed as cell viability after 2 days by MTS assay; format: functional, organism-based
Human respirovirus 3 = assay: Antiviral activity against Para influenza-3 virus infected in african green monkey Vero cells assessed as protection against virus-induced cytopathogenicity after 2 days; format: functional, organism-based; settings: Human respirovirus 3, Vero, 48 h
MDCK = assay: as §1; format: cell-based, Canis lupus familiaris; settings: dog, mdck; summary of the method: as §2
[5] = test system: Feline infectious peritonitis virus; assay: Antiviral activity against Feline coronavirus FIPV infected in cat CRFK cells assessed as protection against virus-induced cytopathogenicity after 2 days by MTS assay; format: functional, cell-based; settings: Alphacoronavirus 1, CRFK, 48 h
[6] = Cytotoxicity against african green monkey Vero cells assessed as minimum concentration required to cause microscopically detectable alteration after 2 days; format: cell-based; settings: chlorocebus sabaeus, read-out: Activity
[7] = Selectivity index, ratio of minimum concentration required to cause microscopically detectable alteration in human HEL cells to EC50 for acyclovir-resistant TK deficient Vaccina virus; format: toxicity, cell-based; settings: read-out: Selectivity Index
Summary of the method: (§4)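 Cytotoxicity was taken as the concentration causing a microscopically detectable change in normal cell morphology (Vero or HEL). […] The selectivity index is the first divided by the second.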

Punta Toro virus [8] = assay: Antiviral activity against Punta Toro virus infected in african green monkey Vero cells assessed as protection against virus-induced cytopathogenicity after 2 days; format: functional, organism-based; settings: 48 h
[9] = Cytotoxicity against human HEL cells assessed as minimum concentration required to cause microscopically detectable alteration after 2 days; format: cell-based; settings: read-out: Activity
[10] = Cytotoxicity against cat CRFK cells by MTS assay; format: cell-based, Felis catus; settings: crfk
Summary of the method: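 In uninfected CRFK cells, the 50% cytotoxic concentration was derived from cell viability measured by the colorimetric formazan-based MTS assay.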

[11] = test system: Mammalian orthoreovirus 1; assay: Antiviral activity against Reovirus-1 infected in african green monkey Vero cells assessed as inhibition of viral replication; format: functional, organism-based
[12] = Selectivity index, ratio of minimum concentration required to cause microscopically detectable alteration in green monkey Vero cells to EC50 for Punta Toro virus; format: toxicity, cell-based; settings: read-out: Selectivity Index; summary of the method: as §4
[13] = Cytotoxicity against human HeLa cells assessed as minimum concentration required to cause microscopically detectable alteration after 2 days; format: cell-based; settings: read-out: Activity
[14] = test system: Mammalian orthoreovirus 1; assay: Antiviral activity against Reovirus-1 infected in african green monkey Vero cells assessed as protection against virus-induced cytopathogenicity after 2 days; format: functional, organism-based; settings: Mammalian orthoreovirus 1, Vero, 48 h
Human alphaherpesvirus 1 [15] = assay: Antiviral activity against Herpes simplex virus-1 KOS infected in human HEL cells assessed as protection against virus-induced cytopathogenicity after 2 days; format: functional, organism-based; settings: Human alphaherpesvirus 1, KOS, 48 h
[16] = Selectivity index, ratio of minimum concentration required to cause microscopically detectable alteration in green monkey Vero cells to EC50 for Sindbis virus; format: toxicity, cell-based; settings: read-out: Selectivity Index; summary of the method: as §4
[17] = Selectivity index, ratio of minimum concentration required to cause microscopically detectable alteration in green monkey Vero cells to EC50 for sCoxsackie virus B4; format: toxicity, cell-based; settings: read-out: Selectivity Index; summary of the method: as §4
Human alphaherpesvirus 2 = assay: Antiviral activity against Herpes simplex virus-2 G infected in human HEL cells assessed as protection against virus-induced cytopathogenicity after 2 days; format: functional, organism-based; settings: Human alphaherpesvirus 2, strain G, 48 h
Human alphaherpesvirus 1 [18] = assay: Antiviral activity against acyclovir-resistant TK deficient Herpes simplex virus-1 KOS infected in human HEL cells assessed as protection against virus-induced cytopathogenicity after 2 days; format: functional, organism-based; settings: Human alphaherpesvirus 1, KOS, 48 h
Influenza A virus [19] = assay: Antiviral activity against Influenza A virus H3N2 infected in MDCK cells assessed as cell viability at 100 ug/ml after 2 days by MTS assay; format: functional, organism-based
Coxsackievirus B4 [20] = assay: Antiviral activity against Coxsackie virus B4 infected in human HeLa cells assessed as protection against virus-induced cytopathogenicity after 2 days; format: functional, organism-based; settings: Enterovirus B, 48 h
[21] = Selectivity index, ratio of minimum concentration required to cause microscopically detectable alteration in human HEL cells to EC50 for acyclovir-resistant TK deficient Herpes simplex virus-1 KOS; format: toxicity, cell-based; settings: read-out: Selectivity Index; summary of the method: as §4
Punta Toro virus [22] = assay: Antiviral activity against Punta Toro virus infected in african green monkey Vero cells assessed as inhibition of viral replication; format: functional, organism-based
Sindbis virus [23] = assay: Antiviral activity against Sindbis virus infected in african green monkey Vero cells assessed as protection against virus-induced cytopathogenicity after 2 days; format: functional, organism-based; settings: 48 h
Influenza A virus [24] = assay: Antiviral activity against influenza A virus H1N1 infected in MDCK cells assessed as cell viability at 100 ug/ml after 2 days by MTS assay; format: functional, organism-based
Sindbis virus [25] = assay: Antiviral activity against Sindbis virus infected in african green monkey Vero cells assessed as inhibition of viral replication; format: functional, organism-based
Felid alphaherpesvirus 1 = assay: Antiviral activity against Feline herpes virus infected in cat CRFK cells assessed as protection against virus-induced cytopathogenicity after 2 days by MTS assay; format: functional, organism-based; settings: Felid alphaherpesvirus 1, CRFK, 48 h
[26] = Selectivity index, ratio of minimum concentration required to cause microscopically detectable alteration in green monkey Vero cells to EC50 for Reovirus-1; format: toxicity, cell-based; settings: read-out: Selectivity Index; summary of the method: as §4
[27] = Selectivity index, ratio of minimum concentration required to cause microscopically detectable alteration in human HEL cells to EC50 for Herpes simplex virus-1 KOS; format: toxicity, cell-based; settings: read-out: Selectivity Index; summary of the method: as §4
Influenza B virus [28] = assay: Antiviral activity against influenza B virus infected in MDCK cells assessed as protection against virus-induced cytopathogenicity at 100 ug/ml after 2 days; format: functional, organism-based; summary of the method: as §3
Influenza A virus [29] = assay: Antiviral activity against Influenza A virus H3N2 infected in MDCK cells assessed as protection against virus-induced cytopathogenicity at 100 ug/ml after 2 days; format: functional, organism-based; summary of the method: as §3
Coxsackievirus B4 [30] = assay: Antiviral activity against Coxsackie virus B4 infected in african green monkey Vero cells assessed as inhibition of viral replication; format: functional, organism-based
[31] = Selectivity index, ratio of minimum concentration required to cause microscopically detectable alteration in human HEL cells to EC50 for Herpes simplex virus-2 G; format: toxicity, cell-based; settings: read-out: Selectivity Index; summary of the method: as §4
Coxsackievirus B4 [32] = assay: Antiviral activity against Coxsackie virus B4 infected in african green monkey Vero cells assessed as protection against virus-induced cytopathogenicity after 2 days; format: functional, organism-based; settings: Enterovirus B, 48 h
[33] = test system: Respiratory syncytial virus; assay: Antiviral activity against Respiratory syncytial virus infected in human HeLa cells assessed as protection against virus-induced cytopathogenicity after 2 days; format: functional, organism-based; settings: 48 h
Influenza B virus [34] = assay: Antiviral activity against influenza B virus infected in MDCK cells assessed as cell viability at 100 ug/ml after 2 days by MTS assay; format: functional, organism-based
Influenza A virus [35] = assay: Antiviral activity against influenza A virus H1N1 infected in MDCK cells assessed as protection against virus-induced cytopathogenicity at 100 ug/ml after 2 days; format: functional, organism-based; summary of the method: as §3
[36] = test system: Vesicular stomatitis virus; assay: Antiviral activity against Vesicular stomatitis virus infected in human HeLa cells assessed as protection against virus-induced cytopathogenicity after 2 days; format: functional, organism-based; settings: 48 h
[37] = test system: Vesicular stomatitis virus; assay: Antiviral activity against Vesicular stomatitis virus infected in human HEL cells assessed as protection against virus-induced cytopathogenicity after 2 days; format: functional, organism-based; settings: 48 h

NC12CC3CC(CC(C3)C1)C2 [AMANTADINE]
CC50 [1]: > 1000 µg/mL
MCC at 48 h [2]: > 1000 µg/mL
EC50 (Influenza B virus [3]): Not Active
EC50 (Influenza B virus [4]): Not Active

O=c1c2ccccc2nc(-c2ccccc2)n1/N=C/c1ccccc1O
EC50 (Human respirovirus 3): > 20 µg/mL
CC50 (MDCK): 2.6 µg/mL (≈ 7.62 µM)
EC50 [5]: > 4 µg/mL
MCC at 48 h [6]: 100 µg/mL
selectivity ratio [7]: 125
EC50 (Punta Toro virus [8]): 3 µg/mL (≈ 8.79 µM)
MCC at 48 h [9]: 100 µg/mL
CC50 [10]: 11.2 µg/mL (≈ 32.8 µM)
inhibition [11]: Active
selectivity ratio [12]: 33
MCC at 48 h [2]: ≥ 0.8 µg/mL
MCC at 48 h [13]: 4 µg/mL
EC50 [14]: 10 µg/mL (≈ 29.3 µM)
EC50 (Human alphaherpesvirus 1 [15]): 1 µg/mL (≈ 2.93 µM)
selectivity ratio [16]: 20
selectivity ratio [17]: 10
EC50 (Human alphaherpesvirus 2): 1 µg/mL (≈ 2.93 µM)
EC50 (Human alphaherpesvirus 1 [18]): 1 µg/mL (≈ 2.93 µM)
EC50 (Influenza A virus [19]): Not Active
EC50 (Coxsackievirus B4 [20]): > 0.8 µg/mL
selectivity ratio [21]: 100
inhibition (Punta Toro virus [22]): Active
EC50 (Sindbis virus [23]): 5 µg/mL (≈ 14.6 µM)
EC50 (Influenza A virus [24]): Not Active
inhibition (Sindbis virus [25]): Active
EC50 (Felid alphaherpesvirus 1): > 4 µg/mL
selectivity ratio [26]: 10
selectivity ratio [27]: 100
EC50 (Influenza B virus [28]): Not Active
EC50 (Influenza A virus [29]): Not Active
inhibition (Coxsackievirus B4 [30]): Active
selectivity ratio [31]: 100
EC50 (Coxsackievirus B4 [32]): 10 µg/mL (≈ 29.3 µM)
EC50 [33]: > 0.8 µg/mL
EC50 (Influenza B virus [34]): Not Active
EC50 (Influenza A virus [35]): Not Active
EC50 [36]: > 0.8 µg/mL
EC50 [37]: 15 µg/mL (≈ 43.9 µM)
